We go through eight molecules from paper PMC8320078 (ACS Omega, 2021).

The target of one test is α-glucosidase (yeast) (Saccharomyces cerevisiae, UniProt P53341). The experiment in a line: Inhibition of α-glucosidase. Format: biochemical. Conditions: read-out: α-glucosidase assay IC50; yeast enzyme; mean ± SD.
Another test can be described thus: DPPH assay. Conditions: mean ± SD; for DPPH assay TEAC: isolated compounds. The method in brief:
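Reduction of the DPPH free radical by extracts, fractions or isolated compounds, done in 96-well format following a published procedure. Quercetin and ascorbic acid were positive controls and MeOH the negative control. Runs were in triplicate (n = 3), reported as mean ± SD. Total antioxidant capacity was expressed as trolox equivalent antioxidant capacity (TEAC).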
For orientation: DPPH is a stable violet radical that fades when it is reduced.

Test [1] has as its target T1, porcine pancreatic lipase (PPL) (Sus scrofa, UniProt P00591).
T1 sequence (P00591 1-450): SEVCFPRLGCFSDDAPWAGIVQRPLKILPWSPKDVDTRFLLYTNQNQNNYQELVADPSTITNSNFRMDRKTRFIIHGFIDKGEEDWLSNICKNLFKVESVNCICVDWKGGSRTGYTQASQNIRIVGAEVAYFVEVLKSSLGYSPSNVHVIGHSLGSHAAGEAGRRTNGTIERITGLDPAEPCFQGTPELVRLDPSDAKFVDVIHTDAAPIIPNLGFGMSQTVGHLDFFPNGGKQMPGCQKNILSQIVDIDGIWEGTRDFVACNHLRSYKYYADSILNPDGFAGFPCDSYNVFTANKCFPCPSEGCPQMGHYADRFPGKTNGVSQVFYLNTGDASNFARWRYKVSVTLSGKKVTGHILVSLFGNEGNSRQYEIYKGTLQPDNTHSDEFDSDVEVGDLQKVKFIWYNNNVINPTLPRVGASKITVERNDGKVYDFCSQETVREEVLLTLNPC
The test can be described thus: Inhibition of pancreatic lipase. Format: biochemical. Conditions: read-out: lipase assay IC50, mean ± SD.

A short description of another test: ABTS assay. Conditions: isolated compounds; mean ± SD. In short, it runs like this:
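ABTS radical-scavenging capacity of isolated compounds, from a modified literature method. Activity was read from a trolox calibration curve (7.78–1000 μM) and expressed as trolox equivalents (μM TE/mM). Ascorbic acid and quercetin served as positive controls, MeOH as negative control. Each sample was run in triplicate (n = 3); values are mean ± SD.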

The test system of test [2] is formation of advanced glycation end products (AGEs), BSA-methylglyoxal model. The test can be described thus: BSA-methylglyoxal antiglycation assay. It counts as biochemical, bovine. Conditions: read-out: BSA-methylglyoxal model IC50; isolated compounds; mean ± SD.
The subject of test [3] is formation of advanced glycation end products (AGEs), BSA-fructose model. The test can be described thus: BSA-fructose antiglycation assay. Format: biochemical, bovine. Conditions: read-out: BSA-fructose model IC50; isolated compounds; mean ± SD.
The next test in a line: FRAP assay. Conditions: isolated compounds; mean ± SD. The method in brief: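 FRAP: Fe3+ is reduced to Fe2+, which TPTZ chelates to form the Fe2+-TPTZ complex. Activity of isolated compounds was read from a trolox standard curve (7.78–1000 μM) and expressed as μM TE/mM. Quercetin and ascorbic acid were positive controls, MeOH the negative control. Triplicate runs (n = 3); mean ± SD.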

The subject of test [4] is formation of AGEs induced by glucose or methylglyoxal. Conditions: at 100 μM; cited from earlier work.

Sequence of α-glucosidase (yeast) (P53341 whole entry): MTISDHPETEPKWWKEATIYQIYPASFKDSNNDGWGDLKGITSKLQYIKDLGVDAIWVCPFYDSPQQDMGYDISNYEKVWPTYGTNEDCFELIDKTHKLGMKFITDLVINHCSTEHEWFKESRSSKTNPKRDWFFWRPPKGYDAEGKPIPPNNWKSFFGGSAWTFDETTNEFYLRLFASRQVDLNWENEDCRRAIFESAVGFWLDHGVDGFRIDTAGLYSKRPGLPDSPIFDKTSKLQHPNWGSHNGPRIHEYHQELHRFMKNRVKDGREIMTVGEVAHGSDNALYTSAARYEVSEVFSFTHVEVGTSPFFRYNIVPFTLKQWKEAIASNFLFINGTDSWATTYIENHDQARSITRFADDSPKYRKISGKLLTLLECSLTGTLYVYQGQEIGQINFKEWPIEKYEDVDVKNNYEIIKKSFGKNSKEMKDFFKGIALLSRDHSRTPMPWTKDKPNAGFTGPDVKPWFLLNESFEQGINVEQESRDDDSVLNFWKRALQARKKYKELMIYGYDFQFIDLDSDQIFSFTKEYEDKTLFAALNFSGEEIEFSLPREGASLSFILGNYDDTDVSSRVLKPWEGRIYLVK

The IC50 is the concentration at which inhibition is half-maximal. Take “12β-O-benzoyl 3β,8β,12β,14β,20-pentahydroxy-(20S)-pregn-5-ene-3-O-β-D-glucopyranosyl-(1 → 4)-O-β-D-digitaloside [compound 1]”: the IC50 was 920 ± 20 µM at α-glucosidase (yeast), > 100 µM in test [1], > 1300 µM in test [2] and 502 ± 70.9 µM in test [3]. In addition, the “DPPH assay TEAC” value in “DPPH assay” worked out at 43.30 ± 3.12 μM TE/mM. Further, the “ABTS assay TEAC” value in “ABTS assay” is recorded as 12.14 ± 14.86 μM TE/mM. Further, the “FRAP assay TEAC” value in the test “FRAP assay” was 17.96 ± 4.25 μM TE/mM.
For the molecule `O=C1O[C@H]([C@@H](O)CO)C(O)=C1O` [ascorbic acid, reference compound], the “DPPH assay EC50” value in the test “DPPH assay” (extracts/fractions) was determined as 2.76 ± 1.63 mg/L. Besides, the “DPPH assay TEAC” value in the test “DPPH assay” came to 802.73 ± 32.63 μM TE/mM. For the same molecule, the “ABTS assay TEAC” value in “ABTS assay” is listed as 1132.84 ± 20.25 μM TE/mM. Further, the “FRAP assay TEAC” value in the test “FRAP assay” turned out to be 1195.58 ± 4.41 μM TE/mM.
For the molecule `CO[C@@H]1[C@@H](O)[C@H](O[C@H]2CC[C@@]3(C)C(=CC[C@]4(O)[C@@H]3CC[C@]3(C)[C@@H]([C@H](C)O[C@@H]5O[C@H](CO)[C@@H](O)[C@H](OC(=O)CC(C)C)[C@H]5O)CC[C@@]34O)C2)O[C@H](C)[C@@H]1O[C@@H]1O[C@H](CO)[C@@H](O)[C@H](O)[C@H]1O` [compound 2, 3β,8β,14β,20-tetrahydroxy-(20S)-pregn-5-ene-3-O-β-D-glucopyranosyl-(1 → 4)-O-β-D-digitaloside-20-O-3-Isoval-β-D-glucopyranoside], the IC50 is 670 ± 10 µM at α-glucosidase (yeast), > 100 µM in test [1] and > 1300 µM in test [2]. Moreover, in the test “DPPH assay”, the “DPPH assay TEAC” value came out at 30.27 ± 2.70 μM TE/mM. Besides, in “ABTS assay”, the “ABTS assay TEAC” value is reported as 9.19 ± 15.59 μM TE/mM. Moreover, the “FRAP assay TEAC” value in “FRAP assay” stood at 23.08 ± 1.89 μM TE/mM.
Turning to `O=c1cc(-c2ccc(O)cc2)oc2cc(O)c([C@@H]3O[C@H](CO)[C@@H](O)[C@H](O)[C@H]3O)c(O)c12` [isovitexin], the “efficacy against formation of AGEs” value in test [4] is “over 85%”.
For the molecule `O=c1c(O)c(-c2ccc(O)c(O)c2)oc2cc(O)cc(O)c12` [quercetin, reference compound], the “DPPH assay TEAC” value in the test “DPPH assay” is 953.94 ± 4.17 μM TE/mM. Moreover, in “ABTS assay”, the “ABTS assay TEAC” value worked out at 1435.38 ± 14.02 μM TE/mM. Further, the concentration for half-maximal inhibition (IC50) turned out to be 847.3 ± 1.04 µM in test [2] and 50.6 ± 3.9 µM in test [3]. The “FRAP assay TEAC” value in “FRAP assay” is on record as 1373.75 ± 35.39 μM TE/mM.
Consider `O=c1cc(-c2ccc(O)cc2)oc2c([C@@H]3O[C@H](CO)[C@@H](O)[C@H](O)[C@H]3O)c(O)cc(O)c12` [vitexin], for which, in test [4], the “efficacy against formation of AGEs” value is “over 85%”.
In the case of `CC[C@H](CC[C@@H](C)[C@H]1CC[C@H]2[C@@H]3CC=C4C[C@@H](O[C@@H]5O[C@H](CO)[C@@H](O)[C@H](O)[C@H]5O)CC[C@]4(C)[C@H]3CC[C@]12C)C(C)C` [β-sitosterol-glucoside], the “DPPH assay TEAC” value in “DPPH assay” was 36.27 ± 10.39 μM TE/mM. Further, the “ABTS assay TEAC” value in the test “ABTS assay” came to 11.81 ± 7.07 μM TE/mM. In addition, the IC50 in test [2] was > 1300 µM; in test [3] it was 1032 ± 2.48 µM. The “FRAP assay TEAC” value in the test “FRAP assay” is recorded as 66.21 ± 16.25 μM TE/mM.
With `CC[C@H](CC[C@@H](C)[C@H]1CC[C@H]2[C@@H]3CC=C4C[C@@H](O)CC[C@]4(C)[C@H]3CC[C@]12C)C(C)C` [β-sitosterol], the “DPPH assay TEAC” value in the test “DPPH assay” is listed as 37.87 ± 11.03 μM TE/mM. Moreover, the “ABTS assay TEAC” value in “ABTS assay” turned out to be 3.42 ± 9.77 μM TE/mM. The IC50 in test [2] and in test [3] was > 1300 µM each time. Besides, the “FRAP assay TEAC” value in “FRAP assay” was 13.50 ± 3.48 μM TE/mM.
